Results taken from ChEMBL document CHEMBL5724801, “EUbOPEN Chemogenomics Library - Multiplex” (2024).
Several values for one entry are separate records, joined by “and”; a condition that tells them apart may be missing. Identical values can stand only once.

System: U2OS
Test: Multiplex assay against U2OS
Type: toxicity, cell-based
Conditions: human
In short: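 Phenotypes for tubulin, mitochondrial mass and membrane permeability are expressed as per cents of healthy-nucleus cells. Cells were stained live at seeding with Hoechst33342, BioTracker Green Microtubule Cytoskeleton Dye, MitoTracker Red and Annexin V Alexa Fluor 680, then imaged after compound addition on a CQ1 microscope at 37°C and 5% CO2. Machine-learning gating in CellPathfinder separated Hoechst high-intensity objects from normal cells, divided normal cells by nuclear state (healthy, pyknosed, fragmented) and divided pyknosed cells into mitotic or apoptotic.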

[1] = 12 h, 1 µM, compound concentration 1 uM
[2] = 12 h, 10 µM, compound concentration 10 uM
[3] = 24 h, 1 µM, compound concentration 1 uM
[4] = 24 h, 10 µM, compound concentration 10 uM
[5] = 48 h, 1 µM, compound concentration 1 uM
[6] = 48 h, 10 µM, compound concentration 10 uM

Compound: COc1cccc2c1c(NS(=O)(=O)c1ccc(Cl)s1)nn2Cc1cccc(CNC(=O)C(C)(C)O)c1
- Population Apoptotic (%) [1]: 86% and 81%
- Population Fragmented Nuclei (%) [1]: 23% and 29%
- Population Healthy Nuclei (%) [1]: 67% and 64%
- Population Hoechst High Intensity Objects (%) [1]: 3% and 6%
- Population Membrane Permeable-Phenotype (%) [1]: 4% and 7%
- Population Mitochondria Different-Phenotype (%) [1]: 1% and 3%
- Population Mitotic Cells (%) [1]: 13% and 18%
- Population Normal (%) [1]: 96% and 93%
- Population Pyknosed Nuclei (%) [1]: 9% and 5%
- Population Tubulin-Different-Phenotype (%) [1]: 1% and 6%
- Total Cell Count [1]: 261 and 201
- Population Apoptotic (%) [2]: 76% and 83%
- Population Fragmented Nuclei (%) [2]: 26% and 25%
- Population Healthy Nuclei (%) [2]: 65% and 70%
- Population Hoechst High Intensity Objects (%) [2]: 1% and 5%
- Population Membrane Permeable-Phenotype (%) [2]: 6% and 8%
- Population Mitochondria Different-Phenotype (%) [2]: 2% and 3%
- Population Mitotic Cells (%) [2]: 23% and 16%
- Population Normal (%) [2]: 98% and 94%
- Population Pyknosed Nuclei (%) [2]: 8% and 4%
- Population Tubulin-Different-Phenotype (%) [2]: 4% and 2%
- Total Cell Count [2]: 264 and 140
- Population Apoptotic (%) [3]: 96% and 90%
- Population Fragmented Nuclei (%) [3]: 20% and 28%
- Population Healthy Nuclei (%) [3]: 70% and 66%
- Population Hoechst High Intensity Objects (%) [3]: 1% and 5%
- Population Membrane Permeable-Phenotype (%) [3]: 5% and 8%
- Population Mitochondria Different-Phenotype (%) [3]: 1% and 3%
- Population Mitotic Cells (%) [3]: 3% and 9%
- Population Normal (%) [3]: 98% and 94%
- Population Pyknosed Nuclei (%) [3]: 8% and 4%
- Population Tubulin-Different-Phenotype (%) [3]: 3% and 6%
- Total Cell Count [3]: 307 and 242
- Population Apoptotic (%) [4]: 90% and 88%
- Population Fragmented Nuclei (%) [4]: 25%
- Population Healthy Nuclei (%) [4]: 64% and 68%
- Population Hoechst High Intensity Objects (%) [4]: 1% and 5%
- Population Membrane Permeable-Phenotype (%) [4]: 5% and 8%
- Population Mitochondria Different-Phenotype (%) [4]: 3% and 4%
- Population Mitotic Cells (%) [4]: 10% and 11%
- Population Normal (%) [4]: 98% and 94%
- Population Pyknosed Nuclei (%) [4]: 10% and 5%
- Population Tubulin-Different-Phenotype (%) [4]: 2%
- Total Cell Count [4]: 304 and 167
- Population Apoptotic (%) [5]: 95% and 74%
- Population Fragmented Nuclei (%) [5]: 14% and 22%
- Population Healthy Nuclei (%) [5]: 76% and 68%
- Population Hoechst High Intensity Objects (%) [5]: 1% and 7%
- Population Membrane Permeable-Phenotype (%) [5]: 4% and 5%
- Population Mitochondria Different-Phenotype (%) [5]: 1% and 4%
- Population Normal (%) [5]: 98% and 92%
- Population Pyknosed Nuclei (%) [5]: 9%
- Population Tubulin-Different-Phenotype (%) [5]: 2% and 5%
- Total Cell Count [5]: 463 and 314
- Population Apoptotic (%) [6]: 93% and 100%
- Population Fragmented Nuclei (%) [6]: 20% and 22%
- Population Healthy Nuclei (%) [6]: 71%
- Population Hoechst High Intensity Objects (%) [6]: 2% and 3%
- Population Membrane Permeable-Phenotype (%) [6]: 5%
- Population Mitochondria Different-Phenotype (%) [6]: 2% and 3%
- Population Mitotic Cells (%) [6]: 6% and 0%
- Population Normal (%) [6]: 97% and 96%
- Population Pyknosed Nuclei (%) [6]: 8% and 5%
- Population Tubulin-Different-Phenotype (%) [6]: 3%
- Total Cell Count [6]: 413 and 235

Compound: OCCCNc1cc(-c2ccnc(Nc3cccc(Cl)c3)n2)ccn1
- Population Apoptotic (%) [1]: 88% and 80%
- Population Fragmented Nuclei (%) [1]: 38% and 27%
- Population Healthy Nuclei (%) [1]: 52% and 51%
- Population Hoechst High Intensity Objects (%) [1]: 3% and 5%
- Population Membrane Permeable-Phenotype (%) [1]: 8% and 10%
- Population Mitotic Cells (%) [1]: 11% and 20%
- Population Normal (%) [1]: 97% and 94%
- Population Pyknosed Nuclei (%) [1]: 9% and 20%
- Population Tubulin-Different-Phenotype (%) [1]: 4% and 5%
- Total Cell Count [1]: 200 and 76
- Population Apoptotic (%) [2]: 85% and 91%
- Population Fragmented Nuclei (%) [2]: 37% and 24%
- Population Healthy Nuclei (%) [2]: 56% and 64%
- Population Hoechst High Intensity Objects (%) [2]: 4% and 10%
- Population Membrane Permeable-Phenotype (%) [2]: 46% and 47%
- Population Mitochondria Different-Phenotype (%) [2]: 36% and 51%
- Population Mitotic Cells (%) [2]: 14% and 8%
- Population Normal (%) [2]: 95% and 89%
- Population Pyknosed Nuclei (%) [2]: 6% and 11%
- Population Tubulin-Different-Phenotype (%) [2]: 46% and 61%
- Total Cell Count [2]: 237 and 118
- Population Apoptotic (%) [3]: 96% and 94%
- Population Fragmented Nuclei (%) [3]: 43% and 40%
- Population Healthy Nuclei (%) [3]: 43% and 33%
- Population Hoechst High Intensity Objects (%) [3]: 7%
- Population Membrane Permeable-Phenotype (%) [3]: 10% and 16%
- Population Mitochondria Different-Phenotype (%) [3]: 10% and 25%
- Population Mitotic Cells (%) [3]: 4% and 5%
- Population Normal (%) [3]: 92%
- Population Pyknosed Nuclei (%) [3]: 13% and 25%
- Population Tubulin-Different-Phenotype (%) [3]: 6% and 16%
- Total Cell Count [3]: 200 and 77
- Population Apoptotic (%) [4]: 88% and 95%
- Population Fragmented Nuclei (%) [4]: 37% and 30%
- Population Healthy Nuclei (%) [4]: 50% and 49%
- Population Hoechst High Intensity Objects (%) [4]: 11% and 12%
- Population Membrane Permeable-Phenotype (%) [4]: 34% and 43%
- Population Mitochondria Different-Phenotype (%) [4]: 40% and 54%
- Population Mitotic Cells (%) [4]: 12% and 4%
- Population Normal (%) [4]: 88% and 87%
- Population Pyknosed Nuclei (%) [4]: 12% and 20%
- Population Tubulin-Different-Phenotype (%) [4]: 37% and 61%
- Total Cell Count [4]: 229 and 128
- Population Apoptotic (%) [5]: 95% and 100%
- Population Fragmented Nuclei (%) [5]: 56% and 59%
- Population Healthy Nuclei (%) [5]: 22% and 11%
- Population Hoechst High Intensity Objects (%) [5]: 16% and 12%
- Population Membrane Permeable-Phenotype (%) [5]: 30%
- Population Mitochondria Different-Phenotype (%) [5]: 14% and 20%
- Population Mitotic Cells (%) [5]: 4% and 0%
- Population Normal (%) [5]: 83% and 87%
- Population Pyknosed Nuclei (%) [5]: 21% and 28%
- Population Tubulin-Different-Phenotype (%) [5]: 26% and 10%
- Total Cell Count [5]: 227 and 99
- Population Apoptotic (%) [6]: 94% and 96%
- Population Fragmented Nuclei (%) [6]: 47% and 50%
- Population Healthy Nuclei (%) [6]: 31% and 25%
- Population Hoechst High Intensity Objects (%) [6]: 21% and 23%
- Population Membrane Permeable-Phenotype (%) [6]: 43% and 65%
- Population Mitochondria Different-Phenotype (%) [6]: 45% and 34%
- Population Mitotic Cells (%) [6]: 5% and 4%
- Population Normal (%) [6]: 78% and 76%
- Population Pyknosed Nuclei (%) [6]: 21% and 24%
- Population Tubulin-Different-Phenotype (%) [6]: 45% and 65%
- Total Cell Count [6]: 223 and 134
